One molecule from ChEMBL document CHEMBL1138325, “Design, synthesis, in vitro, and in vivo characterization of phenylpiperazines and pyridinylpiperazines as potent and selective antagonists of the melanocortin-4 receptor” (J Med Chem, 2007) can be followed below.

A word on the Tmax: it is the time from dosing to the highest level. By bioavailability is commonly meant the share of a dose that reaches the circulation, judged against a reference dose that is usually intravenous. For orientation: AUC means the area under the concentration-time curve, a measure of exposure. For orientation: IC50 means the concentration that gives 50% inhibition. In general, Ki refers to the dissociation constant of the complex between target and ligand, obtained from inhibition or displacement. As a reminder, the Cmax is the highest concentration seen after dosing.

Molecules are shown by their SMILES. Calls of active or inactive are those of the source. No cut-off for these calls is given here. Some results are limits rather than exact numbers.

A short description of data set [1]: Tmax in Sprague-Dawley rat at 5 mg/kg, iv and 10 mg/kg, po. In kind it is ADME, organism-based. To be noted: in vivo. The method in brief: (§1)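 Sprague–Dawley rats, three animals per route; i.v. dose 5 mg/kg and oral 10 mg/kg. Brain concentrations and brain/plasma ratios taken from the oral dosing at 1 and 4 h post-dose.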
For data set [2], the system named is Mus musculus. Nature of the data set: Increase in food intake in Lewis lung carcinoma bearing C57BL/6J mouse at 9 mg/kg, ip bid after 4 days. In kind it is functional, organism-based. Also noted: dose 9 mg/kg. The procedure, abridged:
(§2)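 Male C57BL/6J mice inoculated with Lewis lung carcinoma cells. From day 11 after inoculation, mice were dosed i.p. twice daily at 3 or 9 mg/kg for 4 days and compared with vehicle-treated tumor-bearing controls. Food intake and body weight were recorded; lean body mass was measured by DEXA.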

Data set [3] is described as follows: Bioavailability in dog at 10 mg/kg, po. In kind it is ADME, organism-based, Canis lupus familiaris. The note with it: in vivo.
A short description of data set [4]: Volume of distribution in monkey at 5 mg/kg, iv. In kind it is ADME, organism-based, Macaca mulatta. The arrangement: dose 5 mg/kg, route intravenous. To be noted: rhesus monkey, in vivo.
Data set [5] is described as follows: AUC in CD1 mouse at 10 mg/kg, po. In kind it is ADME, organism-based. Also noted: dose 10 mg/kg, route oral. To be noted: plasma. The procedure, abridged:
(§3)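 CD-1 mice, three animals, dosed i.v. at 5 mg/kg and by oral gavage at 10 mg/kg. Plasma CL, Vd, t1/2, Cmax, Tmax, oral AUC and F% were derived. Brain concentrations and brain/plasma ratios at 1 and 4 h were taken from the i.v. dosing.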

Data set [6] is described as follows: AUC in Sprague-Dawley rat at 10 mg/kg, po. To be noted: plasma. Also noted: dose 10 mg/kg, route oral. In kind it is ADME, organism-based.
Another data set has as its target Cytochrome P450 2D6 (Homo sapiens, UniProt P10635). Kind of data set: Inhibition of CYP2D6. In kind it is ADME.
In data set [7] the test system is Mus musculus. Nature of the data set: Increase in lean body mass in Lewis lung carcinoma bearing C57BL/6J mouse at 9 mg/kg, ip bid after 4 days. In kind it is functional. The note with it: route intraperitoneal. The procedure, abridged: as §2
Data set [8] can be described thus: Bioavailability in CD1 mouse at 10 mg/kg, po. In kind it is ADME, organism-based. The note with it: in vivo. The procedure, abridged:
as §3

For data set [9], the system named is Mus musculus. Kind of data set: Increase in body weight in Lewis lung carcinoma bearing C57BL/6J mouse at 9 mg/kg, ip bid after 4 days. Also noted: dose 9 mg/kg. In kind it is functional, organism-based. The method in brief: as §2
Another data set deals with Cytochrome P450 2C19 (Homo sapiens, UniProt P33261). Nature of the data set: Inhibition of CYP2C19. In kind it is ADME.
Cytochrome P450 2C19, sequence (P33261 whole entry): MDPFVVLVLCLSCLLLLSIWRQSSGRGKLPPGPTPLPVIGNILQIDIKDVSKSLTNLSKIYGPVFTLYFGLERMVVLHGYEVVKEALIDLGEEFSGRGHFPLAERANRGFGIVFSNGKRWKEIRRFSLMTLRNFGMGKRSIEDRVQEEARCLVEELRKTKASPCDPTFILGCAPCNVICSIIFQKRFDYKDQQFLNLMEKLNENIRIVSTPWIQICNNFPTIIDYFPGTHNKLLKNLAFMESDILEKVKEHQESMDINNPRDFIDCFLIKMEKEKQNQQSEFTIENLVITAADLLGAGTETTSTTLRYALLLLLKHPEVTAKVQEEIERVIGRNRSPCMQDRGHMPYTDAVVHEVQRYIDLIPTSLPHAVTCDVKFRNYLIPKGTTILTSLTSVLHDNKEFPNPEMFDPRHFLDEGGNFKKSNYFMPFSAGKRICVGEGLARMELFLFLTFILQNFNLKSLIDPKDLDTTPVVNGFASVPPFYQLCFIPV
Data set [10] has as its system Mus musculus. Kind of data set: Increase in body weight in Lewis lung carcinoma bearing C57BL/6J mouse at 3 mg/kg, ip bid after 4 days. In kind it is functional, organism-based. The arrangement: dose 3 mg/kg. The procedure, abridged:
as §2

In data set [11] the target is Growth hormone secretagogue receptor type 1 (Homo sapiens, UniProt Q92847). Kind of data set: Binding affinity to GHSR.
Growth hormone secretagogue receptor type 1, sequence (Q92847 whole entry): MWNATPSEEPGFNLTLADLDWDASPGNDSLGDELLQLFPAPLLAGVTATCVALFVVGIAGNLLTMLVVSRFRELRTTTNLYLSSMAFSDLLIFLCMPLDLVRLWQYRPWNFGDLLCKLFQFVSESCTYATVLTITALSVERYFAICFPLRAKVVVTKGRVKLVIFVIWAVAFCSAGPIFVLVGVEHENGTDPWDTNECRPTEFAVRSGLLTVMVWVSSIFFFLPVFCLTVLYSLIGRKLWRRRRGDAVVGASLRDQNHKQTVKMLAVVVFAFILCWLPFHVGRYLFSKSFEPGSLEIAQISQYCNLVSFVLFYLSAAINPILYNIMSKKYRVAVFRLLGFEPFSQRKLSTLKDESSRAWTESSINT
Data set [12] can be described thus: Ratio of drug level in brain to plasma in Sprague-Dawley rat at 10 mg/kg, po after 4 hrs. The arrangement: dose 10 mg/kg, route oral. To be noted: brain and plasma, read-out: BPR. In kind it is ADME, organism-based. The procedure, abridged: as §1
Data set [13] in a line: Tmax in dog at 10 mg/kg, po. In kind it is ADME, organism-based, Canis lupus familiaris. The arrangement: dose 10 mg/kg, route oral. The note with it: in vivo.
The nature of data set [14]: Cmax in monkey at 10 mg/kg, po. The arrangement: dose 10 mg/kg, route oral. To be noted: rhesus monkey, in vivo. In kind it is ADME, organism-based, Macaca mulatta.
The nature of data set [15]: Volume of distribution in Sprague-Dawley rat at 5 mg/kg, iv and 10 mg/kg, po. In kind it is ADME, organism-based. The note with it: in vivo. The method in brief: as §1
Data set [16] can be described thus: Cmax in CD1 mouse at 10 mg/kg, po after 6 hrs. In kind it is ADME, organism-based. The arrangement: dose 10 mg/kg, route oral. The note with it: in vivo. The method in brief: as §3
The nature of data set [17]: Ratio of drug level in brain to plasma in CD1 mouse at 5 mg/kg, iv after 4 hrs. In kind it is ADME, organism-based. Also noted: dose 5 mg/kg, route intravenous. To be noted: brain and plasma, read-out: BPR.
The target of data set [18] is Melanocyte-stimulating hormone receptor (Homo sapiens, UniProt Q01726). Nature of the data set: Displacement of [125I]NDPMSH from human MC1R expressed in HEK293 cells at 10 uM. In kind it is cell-based. A general note: In a radioligand displacement assay an active substance lowers the binding of a labelled ligand.
Melanocyte-stimulating hormone receptor, sequence (Q01726 whole entry, looked up): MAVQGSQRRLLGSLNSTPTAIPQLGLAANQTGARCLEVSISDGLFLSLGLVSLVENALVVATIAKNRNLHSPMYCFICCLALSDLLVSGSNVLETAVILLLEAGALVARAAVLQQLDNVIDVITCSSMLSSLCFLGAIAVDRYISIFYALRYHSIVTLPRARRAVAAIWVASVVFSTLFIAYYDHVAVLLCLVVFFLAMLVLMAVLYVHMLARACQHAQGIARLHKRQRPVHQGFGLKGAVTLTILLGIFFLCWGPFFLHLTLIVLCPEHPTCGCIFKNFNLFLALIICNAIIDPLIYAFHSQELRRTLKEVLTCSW

Cytochrome P450 2D6, sequence (P10635 whole entry): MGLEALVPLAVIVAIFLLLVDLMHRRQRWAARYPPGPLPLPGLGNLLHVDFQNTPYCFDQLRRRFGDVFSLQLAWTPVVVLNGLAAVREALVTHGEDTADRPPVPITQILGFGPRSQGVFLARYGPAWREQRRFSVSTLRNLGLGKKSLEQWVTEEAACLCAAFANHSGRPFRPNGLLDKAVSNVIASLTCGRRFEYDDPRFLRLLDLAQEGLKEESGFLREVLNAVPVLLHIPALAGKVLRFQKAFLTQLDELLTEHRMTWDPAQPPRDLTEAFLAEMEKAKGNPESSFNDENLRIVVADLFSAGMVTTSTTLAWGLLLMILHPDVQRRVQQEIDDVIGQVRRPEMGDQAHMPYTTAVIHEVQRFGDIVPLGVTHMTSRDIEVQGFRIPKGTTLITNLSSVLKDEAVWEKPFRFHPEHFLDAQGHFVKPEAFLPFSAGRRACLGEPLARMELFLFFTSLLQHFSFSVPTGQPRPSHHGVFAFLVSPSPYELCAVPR

Regarding `CC(C)C[C@H](NC(=O)CCN(C)C)c1cc(Cl)ccc1N1CCN(C(=O)[C@H](C)Cc2ccc(Cl)cc2)CC1`, the Tmax in data set [1] was determined as 6 h; in [13] it was 1 h. The result in the data set with Mus musculus [2], with Mus musculus [9] and in the data set with Mus musculus [10] was Active. The results for the bioavailability in data set [3] and in [8] were 29.4% and 23%, respectively. The figures for the Vd in data set [4] and in data set [15] were 8.5 L/kg and 2.5 L/kg, respectively. The AUC in data set [5] turned out to be 1160 ng·h/mL; in [6] it was 1870 ng·h/mL. The 50% inhibitory concentration (IC50) on Cytochrome P450 2D6 and on Cytochrome P450 2C19 was above 10 µM in each case. The Activity with Mus musculus [7] worked out at 15%; in [18], 20%. Moreover, in data set [11], affinity was put at a Ki of 0.46 µM. In addition, the Kp at 4 h in data set [12] worked out at 0.3; in data set [17] it was 2.2. Also, the Cmax in data set [14] came out at 108 ng/mL; in data set [16] it was 132 ng/mL.
